According to ChEMBL document CHEMBL3627629 (Bioorg Med Chem Lett, 2015):

Experiments:
Format in all cases: cell-based
[1] = target: T1, Muscarinic acetylcholine receptor M5 (Homo sapiens, UniProt P08912); experiment: Displacement of [3H]NMS from human muscarinic M5 receptor expressed in CHO cells after 2 hrs by liquid scintillation spectrometry analysis
T1 sequence (P08912 whole entry): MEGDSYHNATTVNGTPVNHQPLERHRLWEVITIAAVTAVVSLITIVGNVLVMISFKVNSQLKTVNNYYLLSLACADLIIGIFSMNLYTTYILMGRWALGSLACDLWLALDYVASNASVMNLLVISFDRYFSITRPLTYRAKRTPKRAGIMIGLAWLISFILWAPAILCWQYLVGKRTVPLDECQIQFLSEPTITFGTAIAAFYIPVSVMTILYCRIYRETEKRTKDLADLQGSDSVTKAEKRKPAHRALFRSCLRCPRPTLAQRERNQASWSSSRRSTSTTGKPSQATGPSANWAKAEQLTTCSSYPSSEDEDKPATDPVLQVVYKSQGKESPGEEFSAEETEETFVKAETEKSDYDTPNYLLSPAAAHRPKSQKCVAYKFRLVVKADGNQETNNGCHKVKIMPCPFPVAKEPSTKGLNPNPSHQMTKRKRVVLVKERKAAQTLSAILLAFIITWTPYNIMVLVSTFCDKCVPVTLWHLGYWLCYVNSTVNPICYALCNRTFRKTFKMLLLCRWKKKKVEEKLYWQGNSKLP
How it was run: (§1)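 Membranes from CHO cells stably expressing recombinant human receptor: 10 µg protein/well for M1 and M5, 3 µg for M3. Incubated with 0.3 nM [3H]NMS and 1 nM–100 µM analog in 50 mM Tris-HCl pH 7.4, 2 h at 25 °C. Nonspecific binding defined with 1 µM atropine. GF/B filtration, washed three times. Ki from IC50 by Cheng-Prusoff. Three independent experiments in duplicate, mean ± SEM.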

[2] = target: Muscarinic acetylcholine receptor M3 (Homo sapiens, UniProt P20309); experiment: Displacement of [3H]NMS from human muscarinic M3 receptor expressed in CHO cells after 2 hrs by liquid scintillation spectrometry analysis; how it was run: as §1
[3] = target: T2, Muscarinic acetylcholine receptor M1 (Homo sapiens, UniProt P11229); experiment: Displacement of [3H]NMS from human muscarinic M1 receptor expressed in CHO cells after 2 hrs by liquid scintillation spectrometry analysis; how it was run: as §1
T2 sequence (P11229 whole entry): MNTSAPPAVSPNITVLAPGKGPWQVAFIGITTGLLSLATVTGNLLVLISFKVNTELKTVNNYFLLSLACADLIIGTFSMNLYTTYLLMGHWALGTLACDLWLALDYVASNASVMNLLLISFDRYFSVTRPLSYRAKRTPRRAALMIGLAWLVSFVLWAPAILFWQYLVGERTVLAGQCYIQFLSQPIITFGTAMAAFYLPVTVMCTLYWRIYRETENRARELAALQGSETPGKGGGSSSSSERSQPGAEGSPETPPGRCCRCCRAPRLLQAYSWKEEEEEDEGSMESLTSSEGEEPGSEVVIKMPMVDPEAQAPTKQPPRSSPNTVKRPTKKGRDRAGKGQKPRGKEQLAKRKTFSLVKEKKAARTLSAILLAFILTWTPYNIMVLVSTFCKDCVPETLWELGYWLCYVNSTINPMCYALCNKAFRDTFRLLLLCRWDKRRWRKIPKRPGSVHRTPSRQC

Muscarinic acetylcholine receptor M3, sequence (P20309 whole entry): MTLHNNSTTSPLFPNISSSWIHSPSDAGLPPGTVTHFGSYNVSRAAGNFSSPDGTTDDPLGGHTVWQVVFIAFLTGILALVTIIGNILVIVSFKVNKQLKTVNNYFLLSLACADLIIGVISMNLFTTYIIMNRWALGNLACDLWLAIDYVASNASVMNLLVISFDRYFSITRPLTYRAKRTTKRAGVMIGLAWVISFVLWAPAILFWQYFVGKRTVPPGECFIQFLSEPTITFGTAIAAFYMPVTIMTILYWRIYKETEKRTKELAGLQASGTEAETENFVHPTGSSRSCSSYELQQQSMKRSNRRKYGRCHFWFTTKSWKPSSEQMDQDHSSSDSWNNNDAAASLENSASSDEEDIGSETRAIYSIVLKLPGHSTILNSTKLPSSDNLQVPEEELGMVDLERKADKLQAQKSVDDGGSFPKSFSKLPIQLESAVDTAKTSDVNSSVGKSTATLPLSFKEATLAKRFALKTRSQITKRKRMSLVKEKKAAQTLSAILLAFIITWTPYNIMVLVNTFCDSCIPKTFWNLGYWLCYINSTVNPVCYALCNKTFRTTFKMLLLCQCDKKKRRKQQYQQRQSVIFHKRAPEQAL

`COc1ccc(CCC(=O)OCC2(c3ccccc3)CCN(C)CC2)cc1OC` was tested, and the Ki [1] was 2.14 µM, the Ki [2] was 4.6 µM and the Ki [3] was 3.63 µM.
Compound `COc1ccc(CCC(=O)OCC2(c3ccccc3)CCN(C)CC2)cc1` has a Ki [1] of 0.38 µM, a Ki [2] of 0.37 µM and a Ki [3] of 0.67 µM.
In the case of `COc1ccc(CCNC(=O)OCC2(c3ccccc3)CCN(C)CC2)cc1OC`, the Ki [1] is reported as 5.41 µM, the Ki [2] is reported as 4.03 µM and the Ki [3] is reported as 5.09 µM.
For `COc1ccc(CCNC(=O)C2(c3ccccc3)CCN(C)CC2)cc1OC`, the Ki [1] was greater than 30 µM, the Ki [2] was greater than 10 µM and the Ki [3] was greater than 30 µM.
Work on `COc1ccc(CCC(=O)NCC2(c3ccccc3)CCN(C)CC2)cc1` yielded a Ki [1] of 1.81 µM, a Ki [2] of 1.54 µM and a Ki [3] of 3.44 µM.
In the case of `COc1ccc(CCC(=O)NCC2(c3ccccc3)CCN(C)CC2)cc1OC`, the Ki [1] is reported as greater than 10 µM, the Ki [2] is reported as greater than 30 µM and the Ki [3] is reported as greater than 10 µM.
`COc1ccc(CCOC(=O)NCC2(c3ccccc3)CCN(C)CC2)cc1` gave a Ki [1] of 2.05 µM, a Ki [2] of 2.3 µM and a Ki [3] of 2.91 µM.
In the case of `COc1ccc(CCOC(=O)C2(c3ccccc3)CCN(C)CC2)cc1`, the Ki [1] is reported as 0.87 µM, the Ki [2] is reported as 0.64 µM and the Ki [3] is reported as 1.2 µM.
For `COc1ccc(CCOC(=O)C2(c3ccccc3)CCN(C)CC2)cc1OC`, the Ki [1] was 6.95 µM, the Ki [2] was 5.26 µM and the Ki [3] was 10.8 µM.
`COc1ccc(CCNC(=O)NCC2(c3ccccc3)CCN(C)CC2)cc1OC` gave a Ki [1] greater than 10 µM, a Ki [2] greater than 10 µM and a Ki [3] greater than 10 µM.
Compound `COc1ccc(CCNC(=O)C2(c3ccccc3)CCN(C)CC2)cc1` has a Ki [1] of 6.97 µM, a Ki [2] of 3.29 µM and a Ki [3] greater than 10 µM.
Compound `COc1ccc(CCNC(=O)NCC2(c3ccccc3)CCN(C)CC2)cc1` has a Ki [1] of 4.3 µM, a Ki [2] of 3.55 µM and a Ki [3] of 5.4 µM.
